From PubChem BioAssay
Values without a mark were called inactive. Results filed as inconclusive are left out. Activity calls are given as the source filed them.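 How the source made its calls, unless noted: active means RAM network inhibition above 8.4% in each of two replicates, 3 SD over the compound average; inconclusive means above 8.4% inhibition in only one replicate; inactive means 8.4% inhibition or less in each replicate.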

How the values were obtained:
[1] = OD615 S. cerevisiae growth inhibition, permissive medium, pilot counter-assay, permissive growth control for S. cerevisiae lifespan shortening project (AID 705;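 active means growth inhibition above 25% in both replicates, a cutoff set 3 SD above the mean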); conditions: OD615, 24 h, at 10 µM, hits give high values
Method in brief: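 Material: engineered DeaD yeast; compound dosing: one dose 10 µM, DMSO 0.25% final; measure: yeast growth inhibition indicated by reduced 24 h OD615; detection: OD615 turbidity read; incubation: cells pre-grown 4 h, then 24 h compound exposure, 30 °C humidified; medium: permissive synthetic complete medium with raffinose and galactose carbon sources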

[2] = Restrictive medium S. cerevisiae growth inhibition, OD615, pilot screen of yeast lifespan reduction project, restrictive growth control (AID 706;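 active means growth inhibition above a set limit, 3 SD over mean compound inhibition, in both replicates, cut at about 43% in these data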;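 further: modified DeaD lifespan yeast strain shifted to restrictive glucose medium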); conditions: OD615, 48 h, at 10 µM, hits give high values
Method in brief: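 material = engineered S. cerevisiae DeaD strain | medium = glucose-based CSMM-D restrictive medium | times = 4 h pre-incubation, 48 h exposure at 30 °C | technique = OD615 absorbance reading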

[3] = viability gain of MRP-1-high H69AR cells under doxorubicin, pilot screen, MRP-1 activator project, CellTiter-Glo, duplicate (AID 807;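 active means viability increase at or above a cutoff of the median across tested compounds plus 3 SD, cut at about 8.5% in these data, passing the limit was not always enough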;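 further: compound pretreatment 18-22 h then 72 h combined with doxorubicin; 0% = doxorubicin alone and 100% = vehicle without doxorubicin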); conditions: H69AR viability with doxorubicin, CellTiter-Glo luminescence; at 10 µM; hits give high values
[4] = growth suppression of beta-catenin knockout HCT116, pilot screen, human colon tumor cells (AID 823;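 active means cell viability at or below a set limit in both duplicate runs, the limit being the all-compound median minus 4 SD, cut at about 23% in these data, passing the limit was not always enough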;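 further: 0% = wells killed by 20 µM Hyamine and 100% = untreated DMSO cell wells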); conditions: CellTiter-Glo, 60 h, at 10 µM, hits give low values
[5] = growth suppression of PTEN-deleted HCT116, pilot screen, cell-based, HCT116 clonal line, CellTiter-Glo (AID 824;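 active means viability at or below 27.92% in each of two runs, the all-compound median minus 4 SD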;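 further: 0% = 20 µM Hyamine control and 100% = vehicle cell control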); conditions: 60 h, at 10 µM, hits give low values
[6] = inhibitors of the yeast RAM network, pilot screen, dse1pr::URA3 reporter, 5-FOA selection (AID 869;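 active means inhibition over a set limit, the all-compound mean plus 3 SD, in both replicate runs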;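 further: 0% = DMSO wells with no growth and 100% = 10 µM 1-NA-PP1 with full growth; RAM network block rescues cells from 5-FOA so hits raise OD615 growth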); conditions: S. cerevisiae dse1pr::URA3 5-FOA growth, OD615, 2 d; at 10 µM; hits give high values; strain carries analog-sensitive mutant Cbk1 kinase
[7] = RAM signaling pathway blockade in yeast – S. cerevisiae, Pdr1DBD-CYC8 efflux-inhibited sensitized strain, primary screen (AID 1298);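 further: 0% = DMSO untreated cells without growth and 100% = 10 µM 1-NA-PP1 full growth; higher means more yeast growth rescued from 5-FOA killing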; conditions: S. cerevisiae cbk1-as DSE1-URA3 strain, 5-FOA growth OD615, 2 d; at 50 µM; hits give high values

Row | SMILES | growth inhibition [1] [%] | growth inhibition [2] | viability increase [3] [%] | viability [4] [%] | viability [5] [%] | inhibition [6] [%] | RAM network inhibition [7] [%]
1 | C1CCc2c(nc3nnnn3c2N2CCOCC2)C1 | -0.9 | 3.85% | 1.82 | 107 | 98.4 | 1.07 | 5.8
2 | O=C(NCC1CCCO1)C1CC(=O)N(c2ccc(F)c(Cl)c2)C1 (configuration not stated) | -7.27 | -1.83% | -1.68 | 86.7 | 94.1 | 1.5 | 5.33
3 | COCCCN(C(=O)Nc1ccccc1)C(C)c1ccncc1 (configuration not stated) | 2.64 | -0.975% | -1.88 | 101 | 94.3 | 1.18 | 3.28
4 | Cc1c(C(=O)N2CCN(CCc3ccccc3)CC2)oc2ccccc12 | -0.01 | 7.52% | -1.75 | 100 | 94.7 | 0.455 | 1.34
5 | COc1ccc(C2CC3CC(c4ccccc4)N2O3)cc1 (configuration not stated) | -3.88 | -2.38% | -1.22 | 89.3 | 93.5 | 2.11 | 4.21
6 | O=C(C1CCC(CNc2c(N3CCOCC3)c(=O)c2=O)CC1)N1CCN(c2ccccc2)CC1 (configuration not stated) | -0.4 | -8.31% | -1.19 | 95.8 | 83.7 | 2.86 | 1.31
7 | CC(c1ccccc1)N1CNc2c(c(=O)n(C)c(=O)n2C)C1 (configuration not stated) | -8.04 | 2.52% | -1.82 | 94.3 | 92.2 | 0.02 | 0.77
8 | COc1ccccc1N1CCN(C(=O)c2sc3nc(-c4ccc(F)cc4)cn3c2C)CC1 | -6.38 | 2.76% | -1.57 | 57.6 | 58.8 | 0.235 | 1.42
9 | CS(=O)(=O)Nc1cccc2cccnc12 | 5.63 | -1.19% | -4.19 | 50.4 | 56.7 | 2.3 | 0.27
10 | CC1CCN(C(=O)c2cc(-c3ccccc3O)on2)CC1 | -10.2 | 9.11% | -0.44 | 108 | 91.5 | 0.335 | -2.14
11 | Cc1cc(OCC(=O)N(C)C)c2c(-c3ccccc3)cc(=O)oc2c1 | -3.89 | 2.71% | -3.03 | 97.4 | 94.7 | 0.915 | 5.21
12 | Cc1noc(NS(=O)(=O)c2ccc(NC(=O)CCn3c(=O)oc4ccccc43)cc2)c1C | 0.07 | -7.86% | -1.22 | 97.7 | 96.2 | 1.24 | 6.07
13 | COc1cccc(C(=O)NC2CC3CCCC(C2)N3CC(=O)Nc2ccc(N(C)C)cc2)c1 (configuration not stated) | -14.1 | -14.7% | -0.9 | 85.4 | 87.8 | 0.955 | 1.97
14 | CCN(CC)S(=O)(=O)c1cccc(-c2nnc(SCc3nnc(-c4cccs4)o3)n2N)c1 | 5.53 | 46.4% (active) | 0.28 | 86.5 | 92.5 | 1.85 | 3.12
15 | O=C(N[C@@H](Cc1ccccc1)C(=O)O)c1cccnc1 | -5.99 | -10.1% | 0.01 | 96.1 | 96.2 | 2.62 | 6.61
16 | CC(=NCCc1ccccc1)C1=C(O)CSC1=O | -3.27 | -6.07% | -1.75 | 99.4 | 96.3 | 0.97 | 1
17 | COc1ccc(Cl)cc1C(=O)NCC(C)C | 6.51 | 8.17% | -0.38 | 95.7 | 90.4 | 2.71 | 4.05
18 | COc1ccc(Cl)cc1NC(=O)C1CSC(c2ccncc2)=N1 (configuration not stated) | 1.68 | -12.2% | -8.24 | 65.2 | 61.5 | 0.41 | 5.11

Row | SMILES | growth inhibition [1] [%] | growth inhibition [2] | viability increase [3] [%] | viability [4] [%] | viability [5] [%] | inhibition [6] [%] | RAM network inhibition [7] [%]
19 | Cc1cccc(N(C(=O)Nc2ccccc2)C2=NCC(C)S2)c1 (configuration not stated) | -14.6 | -6.9% | 0.22 | 103 | 94.4 | -0.8 | 2.52
20 | CCn1cc(C(=O)N2CCN(Cc3ccc4c(c3)OCO4)CC2)c2cc(OC)c(OC)cc2c1=O | -9.86 | -27.3% | -5.64 | 96.1 | 85.9 | 0.125 | 2.76
21 | CC1=C(C#N)C2C(/C1=N/O)C2(C)C (configuration not stated) | -4.15 | -6.87% | -1.76 | 95 | 85.3 | 0.79 | 1.21
22 | CC(=O)NCC(=O)NC1(C(=O)NC2CCCC2)CCCCC1 | -1.73 | -24.5% | -0.35 | 97.8 | 99.6 | 4.11 | 2.03
23 | OC(C#CCN1CCCC1)c1ccccc1 (configuration not stated) | -1.08 | -5.8% | -0.22 | 91.6 | 98.8 | 0.7 | -0.43
24 | O=C(CCCCCn1c(=O)[nH]c2ccsc2c1=O)N1CCN(C2CCCCC2)CC1 | -5.63 | -0.345% | -1.81 | 95.3 | 92.3 | 1.38 | 3
25 | Cc1cc(C)n(-c2nc3ccccc3c3nc(C)nn23)n1 | -10.5 | -2.51% | -0.57 | 104 | 101 | 0.195 | 4.75
26 | COc1ccc(Br)cc1/C=N/n1c(C)nnc1C | -14 | -21% | -5.21 | 66 | 67.5 | 1.7 | -0.74
27 | Cc1cccc(Cn2c(CN3CCN(Cc4ccccc4)CC3)nc3c2c(=O)[nH]c(=O)n3C)c1 | -14.3 | -14.1% | -3.25 | 50.4 | 48.6 | 2.25 | 1.88
28 | CCOC(=O)C1C(=O)CC(C)(O)C(C(=O)OCC)C1c1cccs1 (configuration not stated) | -3.39 | -20.4% | -2.92 | 90 | 89.2 | 2.07 | 4.69
29 | CCOCCCn1cnc2c([nH]c3cc(OC)ccc32)c1=O | -14.1 | -13.8% | -0.55 | 95.8 | 96.9 | 1.41 | 5.51
30 | Cc1csc(=NC(=O)c2ccccc2)n1Cc1ccco1 | -16.8 | -36% | -2.24 | 87.9 | 89.9 | 1.38 | 3.14
31 | CCc1nnc(NC(=O)CSc2nccn2-c2cc(C)cc(C)c2)s1 | 3.21 | 23% | -6.31 | 86.2 | 75.8 | 0.195 | -1.37
32 | CSC(=NS(=O)(=O)c1ccc(C)cc1)SC | -11 | -20.2% | -1.03 | 94.6 | 93.1 | 2.02 | 4.14
33 | COC(=O)C1C(=O)c2c([nH]c(C(=O)OC3CCCC3C)c2C)CC1C (configuration not stated) | -4.87 | -2.27% | 3.21 | 81.2 | 72.7 | 2.68 | 3.76
34 | COc1ccc(NC(=O)C2CCN(S(=O)(=O)c3cccc4cccnc34)CC2)cc1 | -4.51 | 3.15% | 1.75 | 102 | 101 | 2.21 | 0.67
35 | CCOC(=O)c1cnn(CC2CCCCC2)c1N | 0.805 | 1.77% | -0.78 | 92.4 | 94.4 | 0.96 | -0.52
36 | O=C(CSc1ccccn1)c1ccc2c(c1)OCO2 | -3.07 | 9.94% | -0.21 | 99.2 | 96.2 | 0.92 | 2.86
